In ChEMBL document CHEMBL1141385, “Lignans from Dysosma versipellis with inhibitory effects on prostate cancer cell lines” (J Nat Prod, 2007):

Legend:
[1] = tested on: PC-3; experiment: Cytotoxicity against androgen-independent human PC3 cells; format: cell-based
Method in brief: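 PC-3 (androgen-independent human prostate cancer) cells kept as monolayers in DMEM with 10% FBS, 2 mM L-glutamine, penicillin/streptomycin, 5% CO2. Plated at 3000 cells/well and left to attach overnight. Treated with compounds or DMSO vehicle for 48 h. Viability read by MTS (2–4 h, 37 °C) as absorbance at 490 nm. Run at least three times in triplicate.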

[2] = tested on: LNCaP; experiment: Cytotoxicity against androgen sensitive human LNCaP cells; format: cell-based
Method in brief: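 LNCaP (androgen-sensitive human prostate cancer) cells kept as monolayers in DMEM with 10% FBS, 2 mM L-glutamine, penicillin/streptomycin, 5% CO2. Seeded at 5000 cells/well, attached overnight, then exposed to compounds or DMSO vehicle for 48 h. MTS added for 2–4 h at 37 °C; formazan absorbance read at 490 nm. At least three experiments, each in triplicate.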

| Structure (SMILES) | IC50 [1] | IC50 [2] |
| --- | --- | --- |
| COc1cc([C@@H]2c3cc4c(cc3C[C@H]3COC(=O)[C@@H]32)OCO4)cc(OC)c1OC [DESOXYPODOPHYLLOTOXIN] | 0.032 µM | 0.03 µM |
| COc1cc([C@@H]2c3cc4c(cc3C[C@H]3COC(=O)[C@@H]32)OCO4)cc(OC)c1O [4'-DEMETHYLDEOXYPODOPHYLLOTOXIN] | 0.14 µM | 0.15 µM |
| COc1cc([C@@H]2c3cc4c(cc3[C@H](O)[C@H]3COC(=O)[C@H]23)OCO4)cc(OC)c1OC [PODOFILOX] | 0.034 µM | 0.031 µM |
| COc1cc([C@@H]2c3cc4c(cc3[C@H](O)[C@H]3COC(=O)[C@H]23)OCO4)cc(OC)c1O | 0.082 µM | 0.056 µM |
| COc1cc(O)cc([C@@H](O)[C@@H]2CO[C@@H](c3ccc(O)c(OC)c3)[C@@H]2CO)c1 [DYSOSMAROL] | 16 µM | 16 µM |
| COc1cc2c(O)c3c(c(-c4ccc5c(c4)OCO5)c2cc1OC)C(=O)OC3 [DIPHYLLIN] | 7.2 µM | 11.5 µM |
